The results in this text go back to ChEMBL document CHEMBL1131079, “Synthesis and evaluation of 2-amino-9-(3-hydroxymethyl-4-alkoxycarbonyloxybut-1-yl)purines as potential prodrugs of penciclovir” (J Med Chem, 1998).

The structures appear in SMILES notation. ≈ marks a conversion by molar mass, not a printed value.

The species named for one series is Mus musculus. Description: The total amount of penciclovir recovered in the urine over a 48-h period was determined by HPLC using a C18 reversed-phase column in mouse. It is filed as ADME, organism-based. The conditions noted are these: in vivo. An outline of the steps:
(§1)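 Urine collected 48 h in metabolic cages over sodium azide, then filtered. Penciclovir quantified by C18 HPLC with a three-step phosphoric acid/MeCN gradient, UV 248 nm. Result expressed as total urinary penciclovir, % of dose.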

Another series is filed under the species Rattus norvegicus. Kind of series: The total amount of penciclovir recovered in the urine over a 48-h period was determined by HPLC using a C18 reversed-phase column in rat. It is filed as ADME, organism-based. The conditions noted are these: in vivo. The essentials: as §1
The nature of series [1]: Solubility at 20 degree C was determined by the comparison of th UV absorbance of the saturated solution of each compound at 290 nm with that of the standard curve.
A short description of series [2]: Half-life by the HPLC using a C18 reversed-phase column at pH 1.2 (HC/NaCl buffer) and 37 degree C. The class given is ADME. The settings on record: HCl/NaCl buffer. The essentials:
(§2)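 Compound at 125 μM final (from 2.5 mM stock) incubated at 37 °C in HCl/NaCl buffer pH 1.2 or sodium phosphate buffer pH 6.0, 7.4 or 8.0. Aliquots taken at intervals were diluted into 0.1 M phosphate pH 7.0 and run isocratically on a C18 column with 0.1% phosphoric acid/MeCN eluents. Half-life calculated from remaining parent concentration.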

Series [3] in a line: Half-life by the HPLC using a C18 reversed-phase column at pH 6.0 (sodium phosphate buffer) and 37 degree C. It is filed as ADME. An outline of the steps:
as §2

Series [4] is described as follows: Half-life by the HPLC using a C18 reversed-phase column at pH 7.4(sodium phosphate buffer) and 37 degree C. The class given is ADME. The essentials: as §2
Series [5] can be described thus: Half-life by the HPLC using a C18 reversed-phase column at pH 8..0(sodium phosphate buffer) and 37 degree C. The class given is ADME. An outline of the steps:
as §2

The subject of a further series is Human alphaherpesvirus 1. Kind of series: Compound was tested for in vitro antiviral activity against herpes viruses of type 1 (HSV-1,KOS strain) (concentration required to reduce the OD value by 50% of the virus infected control). It is filed as functional, organism-based. The essentials:
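Dye-uptake assay. Vero cells (10⁵ cells/mL) in EMEM with 5% FBS were infected with HSV-1 KOS at 100 PFU/well. After 1 h adsorption, serial 3-fold compound dilutions from 125 μM were added in quadruplicate. After 48 h at 37 °C, neutral red uptake was eluted and read at 550 nm. EC50 derived by quantal probit analysis against virus and cell controls.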

Another series has as its system Vero. Kind of series: Compound was tested for cytotoxicity in Vero cells (concentration required to reduce the OD value by 50% of the control). It is filed as functional. The settings on record: Chlorocebus sabaeus. An outline of the steps:
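Vero cells (ATCC) seeded at 5 × 10³ cells/well and grown 24 h in EMEM, then exposed to a range of compound concentrations for 3 days at 37 °C, 5% CO₂. MTT added for a further 4 h, formazan dissolved in DMSO, OD read at 540 nm. CC50 is the concentration giving 50% OD reduction versus control. Quadruplicate wells, experiment repeated twice.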

Turning to `CC(C)CCOC(=O)OCC(CO)CCn1cnc2cnc(N)nc21` (configuration not stated), the “Urinary penciclovir recovery over 48 h (% of dose)” value in the series filed under Mus musculus was found to be 51%. In addition, the “urinary penciclovir recovery, % of dose” value in the series filed under Rattus norvegicus was 40%. This compound also had a solubility at 0.29 µM in series [1] of 5.6 mg/mL (≈ 15.9 mM). Moreover, the half-life in [2] was 24 days; in [3], 65 days; in series [4] it was 11 days; in series [5] it was 6 days. The EC50 in the series with Human alphaherpesvirus 1 is above 125 µM. In addition, the midpoint of cytotoxicity with Vero, the CC50, lay at 357 µM.
`Nc1ncc2ncn(CCC3COC(=O)OC3)c2n1`: in the series filed under Mus musculus, the “Urinary penciclovir recovery over 48 h (% of dose)” value was found to be 27%. The “urinary penciclovir recovery, % of dose” value in the series filed under Rattus norvegicus is 15%. Besides, the half-life was 2.6 days in series [3], 0.12 days in [4] and 0.07 days in series [5]. In the series on Human alphaherpesvirus 1, this compound registered an EC50 above 125 µM. In the series with Vero, this compound gave a half-maximal cytotoxic concentration (CC50) above 500 µM.
With `CC(C)OC(=O)OCC(CO)CCn1cnc2cnc(N)nc21` (configuration not stated), the “Urinary penciclovir recovery over 48 h (% of dose)” value in the series listed under Mus musculus stood at 53%. Further, the “urinary penciclovir recovery, % of dose” value in the series filed under Rattus norvegicus turned out to be 40%. In series [1], this compound yielded a solubility at 0.29 µM of 139 mg/mL (≈ 429 mM). Besides, the half-life in [2] was 88 days; in series [3], above 200 days; in series [4], 61 days; in [5] it was 26 days. Moreover, the EC50 in the series on Human alphaherpesvirus 1 is above 125 µM. In the series on Vero, this compound showed a CC50 above 500 µM.
On to `COC(=O)OCC(CO)CCn1cnc2cnc(N)nc21` (configuration not stated), for which the “Urinary penciclovir recovery over 48 h (% of dose)” value in the series listed under Mus musculus is listed as 45%. Further, the “urinary penciclovir recovery, % of dose” value in the series filed under Rattus norvegicus came out at 39%. The compound further gave a solubility at 0.29 µM in [1] of 14.1 mg/mL (≈ 47.7 mM). The half-life was 23 days in [2], 18 days in series [3], 1 days in [4] and 0.5 days in series [5]. The same compound registered an EC50 in the series with Human alphaherpesvirus 1 above 125 µM. Moreover, the CC50 in the series on Vero is above 500 µM.
Turning to `CCCCCOC(=O)OCC(CO)CCn1cnc2cnc(N)nc21` (configuration not stated), the “Urinary penciclovir recovery over 48 h (% of dose)” value in the series listed under Mus musculus worked out at 47%. Besides, in the series listed under Rattus norvegicus, the “urinary penciclovir recovery, % of dose” value is on record as 38%. In series [1], this compound displayed a solubility at 0.29 µM of 4.2 mg/mL (≈ 12 mM). Further, the half-life in [2] is 25 days; in series [3], 17 days; in series [4], 7 days; in series [5], 5 days. The compound also returned an EC50 in the series on Human alphaherpesvirus 1 above 125 µM. Moreover, the CC50 in the series with Vero was above 500 µM.
On to `CCOC(=O)OCC(CO)CCn1cnc2cnc(N)nc21` (configuration not stated), for which, in the series listed under Mus musculus, the “Urinary penciclovir recovery over 48 h (% of dose)” value is given as 50%. Moreover, in the series filed under Rattus norvegicus, the “urinary penciclovir recovery, % of dose” value is recorded as 40%. The compound also registered a solubility at 0.29 µM in series [1] of 20 mg/mL (≈ 64.7 mM). For the same compound, the half-life was 35 days in series [2], 112 days in series [3], 7 days in series [4] and 3 days in series [5]. The EC50 in the series with Human alphaherpesvirus 1 is above 125 µM. Moreover, the CC50 in the series on Vero is above 500 µM.
As to `CCCOC(=O)OCC(CO)CCn1cnc2cnc(N)nc21` (configuration not stated), the “Urinary penciclovir recovery over 48 h (% of dose)” value in the series listed under Mus musculus is recorded as 51%. The “urinary penciclovir recovery, % of dose” value in the series filed under Rattus norvegicus was determined as 34%. This compound had a solubility at 0.29 µM in [1] of 68 mg/mL (≈ 210 mM). Moreover, the half-life in series [2] was 29 days; in series [3], 89 days; in series [4], 10 days; in series [5], 4 days. In addition, the EC50 in the series with Human alphaherpesvirus 1 was above 125 µM. Moreover, in the series on Vero, the CC50 is above 500 µM.
Take `CC(=O)OCC(CCn1cnc2cnc(N)nc21)COC(C)=O` [FAMCICLOVIR]: the “Urinary penciclovir recovery over 48 h (% of dose)” value in the series listed under Mus musculus is reported as 48%. In addition, the “urinary penciclovir recovery, % of dose” value in the series filed under Rattus norvegicus amounted to 40%. Further, the EC50 in the series on Human alphaherpesvirus 1 is above 125 µM. The same compound had a half-maximal cytotoxic concentration (CC50) in the series with Vero above 500 µM.
Consider `CCCCOC(=O)OCC(CO)CCn1cnc2cnc(N)nc21` (configuration not stated), for which the “Urinary penciclovir recovery over 48 h (% of dose)” value in the series listed under Mus musculus amounted to 38%. For the same compound, in the series listed under Rattus norvegicus, the “urinary penciclovir recovery, % of dose” value came to 41%. The same compound came in with a solubility at 0.29 µM in series [1] of 15 mg/mL (≈ 44.5 mM). In addition, the half-life in [2] is 29 days; in series [3], 74 days; in series [4], 11 days; in [5] it was 5 days. The same compound yielded an EC50 in the series on Human alphaherpesvirus 1 above 125 µM. This compound also registered a CC50 in the series on Vero above 500 µM.
Consider `Nc1nc2c(ncn2CCC(CO)CO)c(=O)[nH]1` [PENCICLOVIR], for which, in the series filed under Mus musculus, the “Urinary penciclovir recovery over 48 h (% of dose)” value is listed as 3%. Further, in the series listed under Rattus norvegicus, the “urinary penciclovir recovery, % of dose” value was 9%. The compound further returned an EC50 in the series with Human alphaherpesvirus 1 of 8.65 µM. The same compound displayed a CC50 in the series with Vero above 500 µM.
As for `CC(C)COC(=O)OCC(CO)CCn1cnc2cnc(N)nc21` (configuration not stated), the “Urinary penciclovir recovery over 48 h (% of dose)” value in the series listed under Mus musculus came out at 38%. Also, in the series listed under Rattus norvegicus, the “urinary penciclovir recovery, % of dose” value is listed as 37%. In series [1], this compound had a solubility at 0.29 µM of 1.5 mg/mL (≈ 4.45 mM). The half-life is 28 days in series [2], 87 days in series [3], 17 days in [4] and 8 days in series [5]. Also, the EC50 in the series with Human alphaherpesvirus 1 is above 125 µM. For the same compound, in the series with Vero, the CC50 was above 500 µM.
